Measurements: ChEMBL document CHEMBL3351505, “Ultrasound-assisted synthesis of novel 1,2,3-triazoles coupled diaryl sulfone moieties by the CuAAC reaction, and biological evaluation of them as antioxidant and antimicrobial agents” (Eur J Med Chem, 2014)
In brackets after ≈: the same amount, converted by molar mass. Activity calls are given as the source filed them. No cut-off for these calls is given here.

How the values were obtained:
Saccharomyces cerevisiae [1] = experiment: Antifungal activity against Saccharomyces cerevisiae using 100 uL of test compound after 48 hrs by agar well diffusion method; assay type: functional
Summary of the method: (§1)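 Agar well diffusion. Sabouraud dextrose agar was spread with yeast or fungal suspension at 1×10⁶ CFU/mL, and 10 mm wells were cut. Wells were loaded with compound solution made at 200 mg per 1 mL DMSO. Plates were incubated 48 h at 28 °C and inhibition zones were measured. DMSO served as the negative control.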

Staphylococcus aureus [2] = experiment: Antibacterial activity against Staphylococcus aureus ATCC 29213 after 24 hrs by two fold serial dilution method; assay type: functional
Klebsiella pneumoniae [3] = experiment: Antibacterial activity against Klebsiella pneumoniae ATCC 13883 after 24 hrs by two fold serial dilution method; assay type: functional
Bacillus subtilis [4] = experiment: Antibacterial activity against Bacillus subtilis ATCC 6633 using 100 uL of test compound after 24 hrs by agar well diffusion method; assay type: functional
Summary of the method: (§2)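 Agar well diffusion. Nutrient agar was spread with bacterial suspension at 1×10⁸ CFU/mL, and 10 mm wells were cut. Wells were loaded with compound solution made at 200 mg per 1 mL DMSO. Plates were incubated 24 h at 37 °C and inhibition zones were measured. DMSO served as the negative control.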

Priestia megaterium [5] = experiment: Antibacterial activity against Bacillus megaterium ATCC 9885 after 24 hrs by two fold serial dilution method; assay type: functional
Saccharomyces cerevisiae [6] = experiment: Antifungal activity against Saccharomyces cerevisiae after 48 hrs by two fold serial dilution method; assay type: functional
Summary of the method: (§3)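 Two-fold serial broth dilution in a suitable broth, run only on compounds giving inhibition zones of at least 16 mm. Final concentrations were […]. Each 5 mL received 0.1 mL inoculum and was incubated 48 h at 28 °C. MIC was the lowest concentration without growth.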

Micrococcus luteus [7] = experiment: Antibacterial activity against Sarcina lutea after 24 hrs by two fold serial dilution method; assay type: functional
Klebsiella pneumoniae [8] = experiment: Antibacterial activity against Klebsiella pneumoniae ATCC 13883 using 100 uL of test compound after 24 hrs by agar well diffusion method; assay type: functional; summary of the method: as §2
Escherichia coli [9] = experiment: Antibacterial activity against Escherichia coli ATCC 25922 using 100 uL of test compound after 24 hrs by agar well diffusion method; assay type: functional; summary of the method: as §2
Priestia megaterium [10] = experiment: Antibacterial activity against Bacillus megaterium ATCC 9885 using 100 uL of test compound after 24 hrs by agar well diffusion method; assay type: functional; summary of the method: as §2
[11] = Antioxidant activity assessed as DPPH free radical scavenging activity by spectrophotometric assay; assay type: physicochemical
Summary of the method: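 Sample solutions at several concentrations were added to 0.004% DPPH in methanol and incubated 60 min in the dark. Absorbance was read at 517 nm against a blank. Inhibition % = (A_blank − A_sample)/A_blank × 100, where the control contained all reagents except the test compound.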

Aspergillus niger [12] = experiment: Antifungal activity against Aspergillus niger using 100 uL of test compound after 48 hrs by agar well diffusion method; assay type: functional; summary of the method: as §1
Staphylococcus aureus [13] = experiment: Antibacterial activity against Staphylococcus aureus ATCC 29213 using 100 uL of test compound after 24 hrs by agar well diffusion method; assay type: functional; summary of the method: as §2
Aspergillus niger [14] = experiment: Antifungal activity against Aspergillus niger after 48 hrs by two fold serial dilution method; assay type: functional; summary of the method: as §3
Pseudomonas aeruginosa [15] = experiment: Antibacterial activity against Pseudomonas aeruginosa ATCC 27953 using 100 uL of test compound after 24 hrs by agar well diffusion method; assay type: functional; summary of the method: as §2
Candida albicans [16] = experiment: Antifungal activity against Candida albicans NRRL Y-477 after 48 hrs by two fold serial dilution method; assay type: functional; summary of the method: as §3
Escherichia coli [17] = experiment: Antibacterial activity against Escherichia coli ATCC 25922 after 24 hrs by two fold serial dilution method; assay type: functional
Micrococcus luteus [18] = experiment: Antibacterial activity against Sarcina lutea using 100 uL of test compound after 24 hrs by agar well diffusion method; assay type: functional; summary of the method: as §2
Bacillus subtilis [19] = experiment: Antibacterial activity against Bacillus subtilis ATCC 6633 after 24 hrs by two fold serial dilution method; assay type: functional
Candida albicans [20] = experiment: Antifungal activity against Candida albicans NRRL Y-477 using 100 uL of test compound after 48 hrs by agar well diffusion method; assay type: functional; summary of the method: as §1
Pseudomonas aeruginosa [21] = experiment: Antibacterial activity against Pseudomonas aeruginosa ATCC 27953 after 24 hrs by two fold serial dilution method; assay type: functional

| Compound | MIC (Klebsiella pneumoniae [3]; ATCC 13883, 24 h) [µg/mL] | MIC (Priestia megaterium [5]; ATCC 9885, 24 h) [µg/mL] | MIC (Saccharomyces cerevisiae [6]) | MIC (Micrococcus luteus [7]) | IC50 [11] | MIC (Aspergillus niger [14]) [µg/mL] | MIC (Candida albicans [16]) | MIC (Escherichia coli [17]; ATCC 25922, 24 h) [µg/mL] | MIC (Pseudomonas aeruginosa [21]) | MIC (Staphylococcus aureus [2]; ATCC 29213, 24 h) [µg/mL] | diameter of the inhibition zone (DIZ) (Saccharomyces cerevisiae [1]) | diameter of the inhibition zone (DIZ) (Bacillus subtilis [4]) | diameter of the inhibition zone (DIZ) (Klebsiella pneumoniae [8]) [mm] | diameter of the inhibition zone (DIZ) (Escherichia coli [9]) [mm] | diameter of the inhibition zone (DIZ) (Priestia megaterium [10]) | diameter of the inhibition zone (DIZ) (Aspergillus niger [12]) [mm] | diameter of the inhibition zone (DIZ) (Staphylococcus aureus [13]) | diameter of the inhibition zone (DIZ) (Pseudomonas aeruginosa [15]) [mm] | diameter of the inhibition zone (DIZ) (Micrococcus luteus [18]) | diameter of the inhibition zone (DIZ) (Candida albicans [20]) [mm] | other results |
| --- | --- | --- | --- | --- | --- | --- | --- | --- | --- | --- | --- | --- | --- | --- | --- | --- | --- | --- | --- | --- | --- |
| O=S(=O)(c1ccccc1)c1ccc(C(O)Cc2cn(Cc3ccccc3)nn2)cc1 (centres undefined) | 200 (≈ 477 µM) | – | 200 µg/mL (≈ 477 µM) | 200 µg/mL (≈ 477 µM) | 200 µg/mL (≈ 477 µM) | 50 (≈ 119 µM) | – | 200 (≈ 477 µM) | 200 µg/mL (≈ 477 µM) | 200 (≈ 477 µM) | 17 mm | 17 mm | 23 | 19 | 14 mm | 30 | 19 mm | 20 | 20 mm | 19 | MIC (Priestia megaterium [5]): inactive; MIC (Candida albicans [16]; NRRL Y-477, 48 h): 200 µg/mL (≈ 477 µM); MIC (Bacillus subtilis [19]; ATCC 6633, 24 h): 200 µg/mL (≈ 477 µM) |
| O=C(Cn1cc(CC(O)c2ccc(S(=O)(=O)c3ccccc3)cc2)nn1)c1ccc(F)cc1 (centres undefined) | – | 200 (≈ 430 µM) | inactive | 200 µg/mL (≈ 430 µM) | 275 µg/mL (≈ 591 µM) | 50 (≈ 107 µM) | inactive | – | 200 µg/mL (≈ 430 µM) | – | inactive | 19 mm | 15 | 14 | 17 mm | 32 | 14 mm | 19 | 20 mm | 13 | MIC (Staphylococcus aureus [2]): inactive; MIC (Klebsiella pneumoniae [3]): inactive; MIC (Escherichia coli [17]): inactive; MIC (Bacillus subtilis [19]; ATCC 6633, 24 h): 200 µg/mL (≈ 430 µM) |
| O=C(Cn1cc(CC(O)c2ccc(S(=O)(=O)c3ccccc3)cc2)nn1)c1ccc(Br)cc1 (centres undefined) | 100 (≈ 190 µM) | 200 (≈ 380 µM) | 200 µg/mL (≈ 380 µM) | 200 µg/mL (≈ 380 µM) | 500 µg/mL (≈ 950 µM) | 50 (≈ 95 µM) | – | 200 (≈ 380 µM) | 100 µg/mL (≈ 190 µM) | 200 (≈ 380 µM) | 17 mm | 14 mm | 24 | 22 | 19 mm | 30 | 22 mm | 25 | 20 mm | 20 | MIC (Candida albicans [16]; NRRL Y-477, 48 h): 200 µg/mL (≈ 380 µM); MIC (Bacillus subtilis [19]): inactive |
| O=C(Cn1cc(CC(O)c2ccc(S(=O)(=O)c3ccccc3)cc2)nn1)c1ccc(S(=O)(=O)c2ccccc2)cc1 (centres undefined) | 200 (≈ 340 µM) | – | 200 µg/mL (≈ 340 µM) | 100 µg/mL (≈ 170 µM) | 74 µg/mL (≈ 126 µM) | 50 (≈ 85.1 µM) | inactive | – | 200 µg/mL (≈ 340 µM) | 200 (≈ 340 µM) | 16 mm | 20 mm | 19 | 17 | 15 mm | 28 | 17 mm | 17 | 22 mm | 15 | MIC (Priestia megaterium [5]): inactive; MIC (Escherichia coli [17]): inactive; MIC (Bacillus subtilis [19]; ATCC 6633, 24 h): 200 µg/mL (≈ 340 µM) |
| CC(O)(Cc1cn(CC(=O)c2ccc(Br)cc2)nn1)c1ccc(S(=O)(=O)c2ccccc2)cc1 (centres undefined) | 200 (≈ 370 µM) | – | inactive | inactive | 800 µg/mL (≈ 1480 µM) | 200 (≈ 370 µM) | inactive | 200 (≈ 370 µM) | 200 µg/mL (≈ 370 µM) | 200 (≈ 370 µM) | 14 mm | 17 mm | 19 | 17 | inactive | 20 | 17 mm | 19 | inactive | 15 | MIC (Priestia megaterium [5]): inactive; MIC (Bacillus subtilis [19]; ATCC 6633, 24 h): 200 µg/mL (≈ 370 µM) |

More lines, main results first:

| MIC (Klebsiella pneumoniae [3]; ATCC 13883, 24 h) [µg/mL] | MIC (Priestia megaterium [5]; ATCC 9885, 24 h) [µg/mL] | MIC (Saccharomyces cerevisiae [6]) | MIC (Micrococcus luteus [7]) | IC50 [11] | MIC (Aspergillus niger [14]) [µg/mL] | MIC (Candida albicans [16]) | MIC (Escherichia coli [17]; ATCC 25922, 24 h) [µg/mL] | MIC (Pseudomonas aeruginosa [21]) | MIC (Staphylococcus aureus [2]; ATCC 29213, 24 h) [µg/mL] | Compound | diameter of the inhibition zone (DIZ) (Saccharomyces cerevisiae [1]) | diameter of the inhibition zone (DIZ) (Bacillus subtilis [4]) | diameter of the inhibition zone (DIZ) (Klebsiella pneumoniae [8]) [mm] | diameter of the inhibition zone (DIZ) (Escherichia coli [9]) [mm] | diameter of the inhibition zone (DIZ) (Priestia megaterium [10]) | diameter of the inhibition zone (DIZ) (Aspergillus niger [12]) [mm] | diameter of the inhibition zone (DIZ) (Staphylococcus aureus [13]) | diameter of the inhibition zone (DIZ) (Pseudomonas aeruginosa [15]) [mm] | diameter of the inhibition zone (DIZ) (Micrococcus luteus [18]) | diameter of the inhibition zone (DIZ) (Candida albicans [20]) [mm] | other results |
| --- | --- | --- | --- | --- | --- | --- | --- | --- | --- | --- | --- | --- | --- | --- | --- | --- | --- | --- | --- | --- | --- |
| 200 (≈ 332 µM) | 200 (≈ 332 µM) | 200 µg/mL (≈ 332 µM) | inactive | 20 µg/mL (≈ 33.2 µM) | 50 (≈ 83.1 µM) | inactive | 200 (≈ 332 µM) | inactive | – | CC(O)(Cc1cn(CC(=O)c2ccc(S(=O)(=O)c3ccccc3)cc2)nn1)c1ccc(S(=O)(=O)c2ccccc2)cc1 (centres undefined) | 17 mm | inactive | 18 | 19 | 17 mm | 32 | inactive | 15 | 14 mm | 15 | MIC (Staphylococcus aureus [2]): inactive; MIC (Bacillus subtilis [19]): inactive |
| 200 (≈ 417 µM) | 200 (≈ 417 µM) | inactive | 200 µg/mL (≈ 417 µM) | 425 µg/mL (≈ 886 µM) | 50 (≈ 104 µM) | inactive | 200 (≈ 417 µM) | 200 µg/mL (≈ 417 µM) | 200 (≈ 417 µM) | CC(O)(Cc1cn(CC(=O)c2ccc(F)cc2)nn1)c1ccc(S(=O)(=O)c2ccccc2)cc1 (centres undefined) | inactive | 19 mm | 19 | 19 | 17 mm | 32 | 17 mm | 22 | 21 mm | 15 | MIC (Bacillus subtilis [19]; ATCC 6633, 24 h): 200 µg/mL (≈ 417 µM) |
| 100 (≈ 122 µM) | 100 (≈ 122 µM) | inactive | 100 µg/mL (≈ 122 µM) | Not Active | 25 (≈ 30.5 µM) | inactive | 100 (≈ 122 µM) | 100 µg/mL (≈ 122 µM) | 100 (≈ 122 µM) | CC(Cc1cn(CC(=O)c2ccc(Br)cc2)nn1)(OCc1cn(CC(=O)c2ccc(Br)cc2)nn1)c1ccc(S(=O)(=O)c2ccccc2)cc1 (centres undefined) | 14 mm | 14 mm | 26 | 24 | 23 mm | 32 | 24 mm | 26 | 24 mm | 15 | MIC (Bacillus subtilis [19]): inactive |
| – | 200 (≈ 331 µM) | inactive | 200 µg/mL (≈ 331 µM) | 600 µg/mL (≈ 992 µM) | 25 (≈ 41.3 µM) | – | 200 (≈ 331 µM) | 200 µg/mL (≈ 331 µM) | – | CC(Cc1cn(Cc2ccccc2)nn1)(OCc1cn(Cc2ccccc2)nn1)c1ccc(S(=O)(=O)c2ccccc2)cc1 (centres undefined) | 14 mm | 14 mm | 15 | 18 | 17 mm | 34 | 14 mm | 19 | 17 mm | 16 | MIC (Staphylococcus aureus [2]): inactive; MIC (Klebsiella pneumoniae [3]): inactive; MIC (Candida albicans [16]; NRRL Y-477, 48 h): 200 µg/mL (≈ 331 µM); MIC (Bacillus subtilis [19]): inactive |
